Source: ChEMBL document CHEMBL3588770, “Novel spirohydantoin derivative as a potent multireceptor-active antipsychotic and antidepressant agent” (Bioorg Med Chem, 2015)
The source made the active and inactive calls. No cut-off for these calls is given here.

What was measured:
[1] = target: D(2) dopamine receptor (Homo sapiens) (UniProt P14416); assay: Agonist activity at human recombinant D2 receptor expressed in HEK293 cells at 1 uM; type: cell-based
Procedure, shortened: (§1)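 Functional assays run by a contract lab on CHO or HEK-293 cells stably expressing the human receptor. Read-out was intracellular cAMP, IP1 or Ca2+ release. A single test concentration of 1.0E-06 was used, in duplicate. Data are mean % of the control response.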

[2] = target: D(2) dopamine receptor (Homo sapiens) (UniProt P14416); assay: Antagonist activity at human recombinant D2 receptor expressed in HEK293 cells assessed as inhibition of dopamine-induced response at 1 uM; type: cell-based; procedure, shortened: as §1
[3] = target: D(3) dopamine receptor (Homo sapiens) (UniProt P35462); assay: Antagonist activity at human recombinant D3 receptor expressed in CHO cells assessed as inhibition of dopamine-induced intracellular cAMP release at 1 uM by HTRF method; type: functional, cell-based; procedure, shortened: as §1
[4] = target: T1, 5-hydroxytryptamine receptor 1A (Homo sapiens) (UniProt P08908); assay: Agonist activity at human recombinant 5HT1A receptor expressed in HEK293 cells at 1 uM; type: cell-based; procedure, shortened: as §1
T1 sequence (whole entry): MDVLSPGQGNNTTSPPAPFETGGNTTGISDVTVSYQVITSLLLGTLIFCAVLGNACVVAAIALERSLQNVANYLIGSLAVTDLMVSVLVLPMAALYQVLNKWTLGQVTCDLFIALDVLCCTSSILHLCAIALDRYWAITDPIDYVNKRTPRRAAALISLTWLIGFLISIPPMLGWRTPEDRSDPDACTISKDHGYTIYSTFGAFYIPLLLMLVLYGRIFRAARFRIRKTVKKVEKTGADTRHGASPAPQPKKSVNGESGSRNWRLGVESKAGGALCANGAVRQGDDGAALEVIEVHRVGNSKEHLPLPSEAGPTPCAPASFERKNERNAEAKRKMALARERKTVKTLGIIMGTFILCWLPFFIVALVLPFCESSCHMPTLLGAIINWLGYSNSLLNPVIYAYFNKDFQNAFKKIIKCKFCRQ

[5] = target: T1, 5-hydroxytryptamine receptor 1A (Homo sapiens); assay: Antagonist activity at human recombinant 5HT1A receptor expressed in HEK293 cells assessed as inhibition of 8-OH-DPAT-induced response at 1 uM; type: cell-based; procedure, shortened: as §1
[6] = target: 5-hydroxytryptamine receptor 2A (Homo sapiens) (UniProt P28223); assay: Agonist activity at human recombinant 5HT2A receptor expressed in HEK293 cells assessed as intracellular IP1 release at 1 uM by HTRF assay; type: functional, cell-based; procedure, shortened: as §1
[7] = target: Adrenergic receptor alpha-1 (Homo sapiens) (UniProt P35348+P25100+P35368); assay: Antagonist activity at human recombinant alpha1 adrenoceptor expressed in CHO cells assessed as inhibition of agonist induced response at 1 uM; type: cell-based; procedure, shortened: as §1
[8] = target: T2, Alpha-2C adrenergic receptor (Homo sapiens) (UniProt P18825); assay: Agonist activity at human recombinant alpha2C adrenoceptor expressed in CHO cells assessed as intracellular cAMP release at 1 uM by HTRF assay; type: functional, cell-based; procedure, shortened: as §1
T2 sequence (whole entry): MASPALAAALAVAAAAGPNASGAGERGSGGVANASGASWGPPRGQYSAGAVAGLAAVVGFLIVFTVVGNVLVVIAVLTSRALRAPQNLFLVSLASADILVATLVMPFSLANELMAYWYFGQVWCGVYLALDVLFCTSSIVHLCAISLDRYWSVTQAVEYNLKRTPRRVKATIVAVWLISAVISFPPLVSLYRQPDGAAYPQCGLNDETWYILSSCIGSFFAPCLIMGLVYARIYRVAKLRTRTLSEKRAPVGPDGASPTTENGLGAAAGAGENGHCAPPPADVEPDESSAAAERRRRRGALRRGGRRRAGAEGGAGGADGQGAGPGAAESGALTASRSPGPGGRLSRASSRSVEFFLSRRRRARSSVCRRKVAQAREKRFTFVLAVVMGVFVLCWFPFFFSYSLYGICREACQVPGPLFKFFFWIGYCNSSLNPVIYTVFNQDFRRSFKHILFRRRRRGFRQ

[9] = target: Histamine H1 receptor (Homo sapiens) (UniProt P35367); assay: Agonist activity at human recombinant H1 receptor expressed in HEK-293 cells assessed as intracellular Ca2+ release at 1 uM by fluorimetry; type: functional, cell-based; details: HEK293; procedure, shortened: as §1
Mus musculus [10] = assay: In vivo antagonist activity at D2 receptor in ip dosed Swiss albino mouse assessed as inhibition of apomorphine-induced climbing behaviour administered 10 mins prior to apomophine injection measured after 20 mins; type: functional
Procedure, shortened: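 Male Swiss albino mice, 5-6 per dose, in metal-bar cages. Compound i.p. was followed 10 min later by apomorphine 3 mg/kg i.p. Climbing time (2–4 paws on the wall) was measured for 2 min starting 20 min after apomorphine. ID50 is the dose inhibiting climbing by 50%.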

Mus musculus [11] = assay: In vivo partial agonist activity at 5HT1A receptor in CD-1 mouse assessed as change in body temperature at 5 mg/kg, ip measured after 30 mins (reference value: -0.1 degC); type: functional, organism-based
Procedure, shortened: (§2)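 Male CD-1 mice, 7-9 per dose, compound suspended in 1% aqueous Tween 80 and given i.p. at 10 ml/kg. Rectal temperature was taken by thermometer 30, 60, 90 and 120 min after dosing. Change (Δt) is expressed against basal temperature measured at the start. Mean ± SEM, one-way ANOVA with Bonferroni test.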

Mus musculus [12] = assay: In vivo partial agonist activity at 5HT1A receptor in CD-1 mouse assessed as change in body temperature at 5 mg/kg, ip measured after 90 mins (reference value: -0.1 degC); type: functional, organism-based; procedure, shortened: as §2
Mus musculus [13] = assay: In vivo partial agonist activity at 5HT1A receptor in CD-1 mouse assessed as change in body temperature at 10 mg/kg, ip measured after 120 mins (reference value: -0.1 degC); type: functional, organism-based
Procedure, shortened: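 Male CD-1 mice, 7-9 per dose, dosed i.p. Rectal temperature was recorded at 30, 60, 90 and 120 min. Results are the change from basal temperature taken at the start of the experiment.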

Rattus norvegicus = assay: Inhibition of 8-OH-DPAT-induced lower lip retraction in Wistar rat at 5 to 40 mg/kg, ip administered 45 mins before 8-OH-DPAT administration; type: functional, organism-based
Procedure, shortened: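 Wistar rats, 5-6 per dose, given compound i.p. (1% Tween 80 suspension) 45 min before 8-OH-DPAT (1 mg/kg). Lower lip retraction was scored 15, 30 and 45 min after 8-OH-DPAT on a 0/0.5/1 scale (incisor visibility), giving a maximum total of 3. Mean ± SEM, ANOVA with Bonferroni test.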

Mus musculus [14] = assay: Toxicity in ip dosed spontaneous locomotor activity CD-1 mouse model assessed as dose required to cause sedation; type: organism-based; details: in vivo
Procedure, shortened: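 CD-1 mice, 8-10 per dose, with compound given i.p. in 1% Tween 80 suspension 60 min before testing. After 30 min habituation in individual cages, ambulation (channel crossings) was counted over 1 h, recorded every 5 min. Mean ± SEM, one-way ANOVA with Bonferroni test.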

Mus musculus [15] = assay: Anti-depressant like activity in Swiss albino mouse assessed as shortening of immobility time at 2.5 mg/kg, ip by forced swim test; type: functional
Procedure, shortened: (§3)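 Forced swim test in male Swiss albino mice, 7-9 per dose. Compound was given i.p. in 1% Tween 80 at 10 ml/kg, 60 min pretest. Mice swam for 6 min in a cylinder with 6 cm of water at 23-25 °C. Immobility was scored over the last 4 min. Analysis was one-way ANOVA with Bonferroni.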

Mus musculus [16] = assay: Anti-depressant like activity in Swiss albino mouse assessed as shortening of immobility time at 5 mg/kg, ip by forced swim test; type: functional; procedure, shortened: as §3

Sequence of D(2) dopamine receptor (Homo sapiens) (P14416 whole entry): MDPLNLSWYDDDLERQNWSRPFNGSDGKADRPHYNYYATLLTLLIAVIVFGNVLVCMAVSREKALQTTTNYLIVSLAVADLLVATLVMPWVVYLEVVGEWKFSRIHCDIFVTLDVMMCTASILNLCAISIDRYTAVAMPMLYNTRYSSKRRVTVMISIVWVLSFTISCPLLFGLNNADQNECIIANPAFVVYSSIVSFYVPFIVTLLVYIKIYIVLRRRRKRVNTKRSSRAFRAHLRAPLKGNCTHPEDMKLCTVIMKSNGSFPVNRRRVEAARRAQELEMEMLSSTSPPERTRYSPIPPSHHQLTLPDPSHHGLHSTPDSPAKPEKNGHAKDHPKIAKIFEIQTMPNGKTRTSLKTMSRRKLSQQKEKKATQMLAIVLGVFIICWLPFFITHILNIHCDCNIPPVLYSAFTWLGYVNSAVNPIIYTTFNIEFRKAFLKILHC
Sequence of D(3) dopamine receptor (Homo sapiens) (P35462 whole entry): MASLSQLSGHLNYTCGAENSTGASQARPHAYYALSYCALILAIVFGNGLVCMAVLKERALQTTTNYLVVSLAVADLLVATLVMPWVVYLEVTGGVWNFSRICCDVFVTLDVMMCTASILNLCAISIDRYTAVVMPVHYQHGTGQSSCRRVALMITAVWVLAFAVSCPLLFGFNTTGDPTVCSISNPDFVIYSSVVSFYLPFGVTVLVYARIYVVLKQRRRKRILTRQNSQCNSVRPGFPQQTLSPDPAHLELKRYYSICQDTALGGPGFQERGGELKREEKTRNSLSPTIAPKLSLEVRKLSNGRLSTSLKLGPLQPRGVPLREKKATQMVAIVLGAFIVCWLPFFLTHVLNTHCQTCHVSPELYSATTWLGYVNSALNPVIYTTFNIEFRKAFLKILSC
Sequence of Histamine H1 receptor (Homo sapiens) (P35367 whole entry): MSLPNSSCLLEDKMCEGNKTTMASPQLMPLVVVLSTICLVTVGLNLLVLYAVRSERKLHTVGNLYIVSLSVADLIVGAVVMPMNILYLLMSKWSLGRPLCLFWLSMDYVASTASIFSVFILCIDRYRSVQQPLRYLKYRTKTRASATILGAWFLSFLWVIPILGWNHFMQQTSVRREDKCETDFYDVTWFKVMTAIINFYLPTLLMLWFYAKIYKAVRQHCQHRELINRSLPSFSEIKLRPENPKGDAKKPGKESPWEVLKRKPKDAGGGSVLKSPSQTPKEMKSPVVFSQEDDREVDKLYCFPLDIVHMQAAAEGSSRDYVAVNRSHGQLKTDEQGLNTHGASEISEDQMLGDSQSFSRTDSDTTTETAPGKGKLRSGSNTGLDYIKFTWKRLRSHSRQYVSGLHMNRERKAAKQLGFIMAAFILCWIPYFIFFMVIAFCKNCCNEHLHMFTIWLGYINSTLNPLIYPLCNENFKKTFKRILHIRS
Sequence of 5-hydroxytryptamine receptor 2A (Homo sapiens) (P28223 whole entry): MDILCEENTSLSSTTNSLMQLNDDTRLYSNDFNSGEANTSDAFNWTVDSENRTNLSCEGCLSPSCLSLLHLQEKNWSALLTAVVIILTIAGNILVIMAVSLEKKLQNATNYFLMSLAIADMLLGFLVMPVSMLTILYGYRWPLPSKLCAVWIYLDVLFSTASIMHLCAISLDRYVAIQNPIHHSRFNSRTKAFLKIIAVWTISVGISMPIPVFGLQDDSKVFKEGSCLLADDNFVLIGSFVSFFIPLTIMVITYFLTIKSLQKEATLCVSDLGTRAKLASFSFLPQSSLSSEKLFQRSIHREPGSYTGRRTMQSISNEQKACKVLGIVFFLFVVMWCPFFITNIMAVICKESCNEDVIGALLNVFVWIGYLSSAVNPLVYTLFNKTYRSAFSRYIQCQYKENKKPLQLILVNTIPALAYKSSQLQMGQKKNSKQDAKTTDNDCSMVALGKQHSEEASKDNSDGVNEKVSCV

With `COc1ccccc1N1CCN(CCCCN2C(=O)NC3(CCc4ccccc43)C2=O)CC1` (stereo unspecified) the Activity [1] was 20%, the inhibition [2] was 85% and the inhibition [3] was 66%. For the same compound, the Activity [4] was 37%, the inhibition [5] was 102% and the Activity [6] was 1%. The inhibition [7] was 95%, the Activity [8] was 15% and the Activity [9] was -2%.
For `COc1ccccc1N1CCN(CCCCN2C(=O)NC3(CCCc4ccccc43)C2=O)CC1` (stereo unspecified), the Activity [1] was 24%, the inhibition [2] was 91% and the inhibition [3] was 53%. For the same compound, the Activity [4] was 26%, the inhibition [5] was 101% and the Activity [6] was 0%. For the same compound, the inhibition [7] was 94%, the Activity [8] was 20% and the Activity [9] was -2%. It also gave an ED50 (Mus musculus [10]) of 37.9 mg/kg, a deltaT (Mus musculus [11]) of -0.8 °C and a deltaT (Mus musculus [12]) of -0.7 °C. For the same compound, the deltaT (Mus musculus [13]) was -1.2 °C, the inhibition (Rattus norvegicus) was “Active” and the Activity (Mus musculus [14]) was 2.5 mg/kg. The inhibition in vivo at 2.5 mg/kg (Mus musculus [15]) was 37% and the inhibition in vivo at 5 mg/kg (Mus musculus [16]) was 45%.
